Compound activity from PubChem BioAssay.
Only some compounds are listed: those with a hit (about 5.7% of all), similar ones and a draw of the others.
Calb FLC: C. albicans growth modulation with fluconazole; C. albicans CaCi-2 (fluconazole-resistant clinical isolate) + fluconazole, Alamar Blue growth, 48 h; growth inhibition, % (concentration not given with the values); 0.57% of 300,000 active; AID 1979;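 active means growth inhibition above about 58% in most replicates, limit read from the data, passing the limit was not always enough; inconclusive means exactly half the replicates above a set limit; inactive means most replicates below a set limit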;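 further: all wells also contain fluconazole at 8 µg/ml as a sub-toxic cotreatment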
Beta apoptosis: beta cell apoptosis inhibition; protection from apoptosis, % (test concentration not listed); 0.8% of 300,000 active; INS-1E cytokine-induced death, ATP luminescence, 48 h; percent of positive-control rescue, neutral wells zero;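 active means Every replicate reaches about 75%, or at least half do and their mean reaches it too, limit read from the data; inconclusive means At least half of replicates reach the limit but their mean does not; inactive means Under half of replicates reach the limit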;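 further: higher means more ATP so stronger rescue from cytokine killing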
Mdm2-MdmX inh: disrupts the human Mdm2-MdmX interaction; O15151+Q00987; SaOS-2 split-luciferase Mdm2/MdmX complementation, luminescence; inhibition, % at 8 µM; 3% of 330,000 active; AID 485346;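 active means inhibition of at least 50% at 8 µM in the primary screen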
T cruzi inh: blocks replication of Trypanosoma cruzi | T. cruzi beta-gal in NIH3T3, luminescence, 90 h | inhibition, % (concentration not given with the values) | 1.4% of 300,000 active | AID 1885;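 active means mean inhibition across valid replicates above about 55%, limit read from the data; inconclusive means mean below that limit but half or more replicates reach it; inactive means mean below it, under half of replicates reach it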;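 further: signal also drops with host cell toxicity which is not excluded here; higher percent means less beta-gal luminescence so fewer parasites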
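Test system: β-gal T. cruzi (Tulahuen C4) inside NIH/3T3 cells / Quantity: 5,000 cells/well / Measured by: luminescence from GalScreen with 0.05% NP40, read after 60 min / Medium: DMEM plus 2% FBS / Measure: parasite load inhibition, % / Reagent: Tulahuen C4 trypomastigotes, 5000/well / Schedule: co-culture of at least 90 h after 3 h attachment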
SKKanGAS inh: inhibitors of SKKanGAS S. pyogenes growth in kanamycin (SK-promoter or general growth effect) | BacTiter-Glo, 6 h | inhibition, % at 7.5 µM | 1.3% of 300,000 active | AID 1662;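 active means mean replicate score, as percent of positive control median, at least 50; inconclusive means mean below 50 but one replicate at or above 50; inactive means mean and every replicate below 50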;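 further: strain carries kanamycin resistance gene driven by streptokinase promoter and grows in 40 µg/ml kanamycin; loss of luminescence reflects streptokinase promoter inhibition or plain growth inhibition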
CSC inhib: blocks cancer stem cells; cancer stem cell-like cells viability, luminescence; inhibition, % at 7.5 µM; 1.1% of 300,000 active; AID 2717; in the data active means inhibition above about 75%; inconclusive means no clear call, values can overlap the other calls; tested in HMLE shEcad cells
Of the large screens only hits and unclear results are named; the others gave an inactive call.

CC(C)(C)n1nnnc1C(c1cccc(C#N)c1)N1CCC(Cc2ccccc2)CC1 (configuration not stated)	T cruzi inh 80.9
COc1ccc(-c2cc(C#N)nc(N3CCN(C)CC3)n2)cc1	T cruzi inh 66.3
CCOc1cccc(C(=O)NC2CCCCC2)c1	none
CCc1sc(C(=O)Nc2ccccc2N2CCOCC2)cc1C	none
CCC(=O)Nc1cccc(C2=NOC3(C2)C[C@@H](C(N)=O)N(C(=O)C(c2ccccc2)c2ccccc2)C3)c1 (some centres not stated)	none
Cc1ccc2ncnc(Nc3ccccc3)c2c1	none
COc1cccc(C(=O)COC(=O)CCCC(=O)NC2CCCCC2)c1	none
Cc1ccc(C23CC4CC(CC(CN)(C4)C2)C3)cc1	none (no result: Beta apoptosis, Mdm2-MdmX inh, CSC inhib)
O=c1c2c([N+](=O)[O-])cc([N+](=O)[O-])cc2sn1-c1ccc(Br)cc1	none (no result: Calb FLC, T cruzi inh, SKKanGAS inh)
COc1ccc(C(=O)Nc2nnc(-c3ccccc3)o2)cc1OC	SKKanGAS inh 50
O=C(Nc1ccc(Cl)c(Cl)c1)Oc1ccc(NC(=O)c2ccco2)cc1	SKKanGAS inh 71.7 (no result: CSC inhib)
CCOC(=O)c1ccc(NC(=S)NN)cc1	SKKanGAS inh 70
Cc1cccc(Oc2cc(NC(=O)c3ccccc3)cc([N+](=O)[O-])c2)c1	Beta apoptosis 100
COc1cccc(/C(O)=C/c2nc3ccc(C(=O)NCCc4ccc(Cl)cc4)cc3[nH]c2=O)c1	none (no result: Beta apoptosis, Mdm2-MdmX inh, CSC inhib)
FC(F)(F)c1cccc(Sc2cc(C(F)(F)F)nc(-c3ccccn3)n2)c1	none
O=C(Nc1ccc(N2CCN(C(=O)c3ccc(Cl)cc3)CC2)cc1)c1cccnc1	Beta apoptosis 104.0
COc1ccccc1-c1cnn2c(NCCc3ccccc3)cc(C)nc12	none
CCOC(=O)c1ccc(NC(=O)C(=O)NCC2(c3ccc(OC)cc3)CCOCC2)cc1	none
CCC1CCCCN1C(=S)NC(=O)c1cccc([N+](=O)[O-])c1 (configuration not stated)	SKKanGAS inh 53
Cc1nn(-c2nc3ccccc3[nH]2)c(=O)c2ccccc12	Beta apoptosis 86.2, SKKanGAS inh inconclusive, CSC inhib 97.5 (no result: Mdm2-MdmX inh)
Cc1ccc(S(=O)(=O)N2CCN(CC(=O)NCC3(N4CCOCC4)CCCCC3)CC2)cc1	none (no result: Calb FLC, Beta apoptosis, T cruzi inh, SKKanGAS inh, CSC inhib)
CCOC(=O)CCNC(=O)N1CCCC(CCC(=O)N(C)CCc2ccccn2)C1 (configuration not stated)	none
CN(C)c1ccc(C(=S)N2CCN(S(=O)(=O)c3ccccc3)CC2)cc1	T cruzi inh 56
COc1ccccc1-n1ccnc(SCC(=O)NCCc2ccccc2)c1=O	none
CC(CCc1ccccc1)NC(=O)c1ccc(NC(=O)c2cccc(Br)c2)cc1 (configuration not stated)	T cruzi inh 70
CCc1ccc(-c2csc(NC(=O)C3=COCCO3)n2)cc1	none (no result: Calb FLC, T cruzi inh, SKKanGAS inh, CSC inhib)
CC(C)(C)C1CCc2c(sc(NC(=O)CSc3ncn[nH]3)c2C#N)C1 (configuration not stated)	CSC inhib 93.2
O=C(/C=C\c1ccc(-c2cccc([N+](=O)[O-])c2)o1)N1CCOCC1	Calb FLC 97.4
CN(C)CCCNc1cn[nH]c(=O)c1Cl	T cruzi inh 70.3
C#CCNC(=O)C1=C[C@H](c2ccc(Br)cc2)C[C@H](OCc2ccc(CO)cc2)O1	none
CC1CCCCN1S(=O)(=O)c1ccc(S(=O)(=O)N(Cc2ccccc2)Cc2ccco2)cc1 (configuration not stated)	T cruzi inh 71
Cc1cc(O)c(/C=N/Nc2cccc(Cl)c2)c(=O)o1	none
C=CCn1c(C)cc(C(=O)COC(=O)c2ccc(N)c([N+](=O)[O-])c2)c1C	none
Clc1ccc(Nc2nc(-c3ccncc3)cs2)cc1	T cruzi inh 56.6 (no result: CSC inhib)
Cc1ccccc1OCC(=O)Nc1cc(S(=O)(=O)N2CCCCC2)ccc1N1CCN(C)CC1	T cruzi inh 58
COc1ccc2oc(C(=O)OCC(=O)NC3CCCC3)c(C)c2c1	none (no result: Beta apoptosis)
CCc1ccc(S(=O)(=O)Nc2cc(SCC(=O)O)c(O)c3ccccc23)cc1	CSC inhib 114
CCS(=O)(=O)NCC(c1cccnc1)N1CCN(c2ccc(OC)cc2)CC1 (configuration not stated)	T cruzi inh 58
